Hits are enriched below; roughly 2.5% of the tested compounds scored in any of these assays.
SENP8 block-1 – SENP8 (human) protease inhibition | inhibition, % at 20 µM | 360,000 compounds, 0.64% hits | AID 602440 | Q96LD8 | recombinant SENP8, Nedd8 substrate fluorescence; in the data active means inhibition mostly above about 40%, no sharp cut-off; inactive means mostly below about 27%
SENP1 inh – blocks the human SENP1 SUMO protease catalytic domain | recombinant SENP1 catalytic domain, CyPet-SUMO1-YPet FRET cleavage | inhibition, % at 10 µM | Q9P0U3 | 360,000 compounds, 0.21% hits;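 active means inhibition at least 30% at 10 µM, raw YFP signal under a set limit, fluorescence ratio 0.5 to 1.5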
Target sequence (Q9P0U3 419-644 limits assumed): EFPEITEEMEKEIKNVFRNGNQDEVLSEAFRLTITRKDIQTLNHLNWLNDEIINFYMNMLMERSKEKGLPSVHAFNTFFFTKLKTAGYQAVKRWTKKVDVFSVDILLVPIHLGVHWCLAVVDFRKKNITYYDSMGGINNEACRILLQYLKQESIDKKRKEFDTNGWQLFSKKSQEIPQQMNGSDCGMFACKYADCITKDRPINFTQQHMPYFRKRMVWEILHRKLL
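Compound: 10 µM single point, 0.5% DMSO; Test system: hSENP1 catalytic domain, recombinant; Timing: 50 min reaction at room temperature; Technique: FRET, CFP and YFP emission; Control set: no-enzyme wells low, DMSO-plus-enzyme wells high control.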
SENP8 block-2 – SENP8 protease inhibition; Q96LD8; purified SENP8, Z-RLRGG-aminoluciferin cleavage, luminescence; inhibition, % at 10 µM; 330,000 compounds, 1.2% hits; in the data active means inhibition above about 50%
SENP6 block – SENP6 protease inhibition; Recombinant SENP6 catalytic domain, aminoluciferin luminescence; inhibition, % at 10 µM; 330,000 compounds, 1.8% hits; AID 2599;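 active means inhibition above about 50% at the single tested dose, limit read from the data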
SENP7 block – SENP7 protease inhibition | recombinant SENP7, Z-RLRGG-aminoluciferin luminescence, 40 min | inhibition, % at 5 µM | 330,000 compounds, 1.5% hits | AID 434973;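 active means inhibition above about 50% at the single test dose, limit read from the data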
Target sequence (Q9BQF6 706-1050 limits assumed): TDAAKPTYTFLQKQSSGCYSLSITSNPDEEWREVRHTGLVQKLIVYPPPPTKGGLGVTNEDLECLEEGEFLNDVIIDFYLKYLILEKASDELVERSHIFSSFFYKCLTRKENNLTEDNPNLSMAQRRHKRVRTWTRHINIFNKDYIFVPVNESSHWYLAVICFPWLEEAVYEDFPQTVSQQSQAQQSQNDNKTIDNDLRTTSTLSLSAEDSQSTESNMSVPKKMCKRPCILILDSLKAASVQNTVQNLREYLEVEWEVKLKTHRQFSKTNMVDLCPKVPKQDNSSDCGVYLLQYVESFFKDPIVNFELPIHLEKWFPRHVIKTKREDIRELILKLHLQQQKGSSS
SENP8 confirm – human SENP8 inhibition, confirmed; shares compounds with SENP7 block; Recombinant SENP8, Z-RLRGG-aminoluciferin luminescence, 60 min; inhibition, % at 12.5 µM; 6,200 compounds, 40% hits; AID 488912;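 active means mean inhibition across replicates above about 50%, limit read from the data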
SENP6 confirm – human SENP6 inhibition, confirmed. shares compounds with SENP7 block. recombinant SENP6, Z-RLRGG-aminoluciferin luminescence. inhibition, % at 12.5 µM. 6,200 compounds, 58% hits
SENP7 conf – confirmation of human SENP7 protease inhibitors. recombinant SENP7, Z-RLRGG-aminoluciferin luminescence, 40 min. inhibition, % at 12.5 µM. shares compounds with SENP7 block. 6,200 compounds, 69% hits
Casp3 SENP sel – caspase-3 inhibition (SENP selectivity assay). shares compounds with SENP7 block. purified caspase-3, Z-DEVD-aminoluciferin luminescence, 60 min. inhibition, % at 12.5 µM. 6,200 compounds, 60% hits. AID 488918;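 active means mean inhibition above about 50%, limit read from the data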
Luc interf – interferes with luciferase luminescence in SENP counter-screen; Pre-incubated SENP8/Z-RLRGG-aminoluciferin, luciferase luminescence interference; AID 488919; shares compounds with SENP7 block; inhibition, % at 12.5 µM; 6,200 compounds, 39% hits;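 active means mean inhibition above about 50% when retested at one dose, limit read from the data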
Each line names hits and unclear results; the compound was inactive in the other large screens (follow-up assays come after a bar, where shown).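 How the source made its calls, unless noted: active means mean inhibition above about 50% in the one-dose retest (limit read from the data); inactive means the rest.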

c1ccc(Cc2nc(-c3ccccn3)no2)cc1	none
Cc1ccc(C(=O)Nc2ncc(Cc3ccccc3)s2)o1	SENP8 block-2 51.2, SENP6 block 71.2, SENP7 block 62.8 | SENP8 confirm inactive | SENP6 confirm 68.1 | SENP7 conf 92.1 | Casp3 SENP sel 62.4 | Luc interf 56.3
N#Cc1ccc(C(=O)Nc2nc3ccccc3[nH]2)cc1	SENP8 block-2 50.3, SENP6 block 69.0, SENP7 block 73.4 | SENP8 confirm inactive | SENP6 confirm inactive | SENP7 conf 70.6 | Casp3 SENP sel 68.5 | Luc interf inactive
COc1cccc(C(=O)O/N=C(\N)c2ccccn2)c1OC	SENP8 block-2 59, SENP6 block 76, SENP7 block 73 | SENP8 confirm 69 | SENP6 confirm 68 | SENP7 conf 92 | Casp3 SENP sel 92 | Luc interf 79
CCOC(=O)C(Oc1ccc(=O)n(-c2ccccc2)n1)C(C)=O (stereo not given)	SENP7 block 84 | SENP8 confirm inactive | SENP6 confirm inactive | SENP7 conf inactive | Casp3 SENP sel inactive | Luc interf inactive
Cc1ccc(/C=C/C(=O)c2ccccc2)cc1	SENP6 block 78 | SENP8 confirm 51 | SENP6 confirm 60 | SENP7 conf 64 | Casp3 SENP sel inactive | Luc interf 65
Cc1ccccc1CSc1nnc(-c2cnccn2)n1C	none
CC(=O)n1c2ccccc2c2nc3ccccc3nc21	none
NNc1nc2sc3c(c2c(=O)n1Cc1ccccc1)CCC3	none
C=CCn1c(C)cc(C(=O)CSc2nnc(NCc3ccccc3)s2)c1C	none (no result: SENP8 block-2, SENP6 block, SENP7 block)
CCCCCc1c(-c2ccc(Br)cc2)ncn1CCc1ccccc1OC	none (no result: SENP8 block-2, SENP6 block, SENP7 block)
c1ccc(COc2ccc3nocc3c2)cc1	SENP8 block-2 90, SENP6 block 93, SENP7 block 90 | SENP8 confirm 86 | SENP6 confirm 90 | SENP7 conf 100 | Casp3 SENP sel 91 | Luc interf 84
COc1ccc(C(=O)COC(=O)c2cccnc2Cl)c(OC)c1	none
Cc1cc(C)n(-c2nc(SCCN(C)C)c3c4c(sc3n2)COC(C)(C)C4)n1	none
CCc1ccc(C(=O)c2cc3ccc(O)cc3oc2=O)cc1	SENP6 block 60 | SENP8 confirm 66 | SENP6 confirm 62 | SENP7 conf 84 | Casp3 SENP sel 71 | Luc interf 66
CCOC(=O)C(N=Nc1nn[nH]n1)C(C)=O (stereo not given)	none (no result: SENP8 block-2, SENP6 block, SENP7 block)
COc1ccc(NC(=O)CC2Nc3cccc4cccc(c34)NC2=O)cc1 (stereo not given)	SENP8 block-2 59, SENP6 block 93, SENP7 block 67 | SENP8 confirm inactive | SENP6 confirm inactive | SENP7 conf inactive | Casp3 SENP sel inactive | Luc interf inactive
COc1cc(OC)cc(C(=O)Nc2cccc(C(C)=O)c2)c1	SENP6 block 65, SENP7 block 68 | SENP8 confirm 58 | SENP6 confirm 53 | SENP7 conf 82 | Casp3 SENP sel 78 | Luc interf 63
Cc1nn(Cc2ccccc2)c(C)c1C(=O)N1CCN(S(=O)(=O)/C=C/c2ccccc2)CC1	none
Cc1csc(NC(=O)c2cc3c(s2)CCCC3)n1	SENP8 block-2 89, SENP6 block 95, SENP7 block 93 | SENP8 confirm 95 | SENP6 confirm 96 | SENP7 conf 101 | Casp3 SENP sel 88 | Luc interf 86
Cc1cc(C)c(N2C(=O)CC(Sc3ccccc3N)C2=O)c(C)c1 (stereo not given)	none (no result: SENP8 block-2, SENP6 block, SENP7 block)
CC(=O)/C(=N/Nc1ccccc1)Sc1nnc(C(O)c2ccccc2)n1-c1ccccc1 (stereo not given)	none
CC(=O)[C@@H]1[C@@H]2C(=O)N(c3ccc(F)c(Cl)c3)C(=O)[C@@H]2C2c3ccccc3C=CN21 (stereo not given in full)	none (no result: SENP8 block-1, SENP1 inh)
Cc1nc(NC(=O)c2ccccc2)sc1-c1csc(N)n1	SENP7 block 68 | SENP8 confirm 57 | SENP6 confirm 53 | SENP7 conf 77 | Casp3 SENP sel 65 | Luc interf 61
CCOC(=O)C1=CCN(S(=O)(=O)c2ccccc2F)C1c1cccc(C)c1 (stereo not given)	none (no result: SENP8 block-2, SENP6 block, SENP7 block)
O=C(Nc1ccccc1C(=O)O)c1ccc2ccccc2n1	SENP6 block 54 | SENP8 confirm 65 | SENP6 confirm 60 | SENP7 conf 83 | Casp3 SENP sel 81 | Luc interf inactive
Cc1ccc(C(=O)N/N=C/c2ccc(-c3ccccc3[N+](=O)[O-])o2)cn1	SENP6 block 65 | SENP8 confirm inactive | SENP6 confirm inactive | SENP7 conf inactive | Casp3 SENP sel inactive | Luc interf inactive
COCCNC(=O)c1cn(CCOC)c(=O)c2c1c1ccccc1n2C	none
O=C(O)c1ccc(/C=N/Nc2ccc(Cl)nn2)cc1	SENP8 block-2 65, SENP6 block 72, SENP7 block 76 | SENP8 confirm inactive | SENP6 confirm inactive | SENP7 conf inactive | Casp3 SENP sel 81 | Luc interf inactive
C/C(=N\Nc1ccccc1[N+](=O)[O-])c1ccccc1O	SENP8 block-1 40.2, SENP7 block 74.5 | SENP8 confirm inactive | SENP6 confirm inactive | SENP7 conf inactive | Casp3 SENP sel inactive | Luc interf inactive
COc1ccc2oc(C(=O)Nc3nc4ccccc4[nH]3)c(C)c2c1	SENP8 block-2 58, SENP6 block 78, SENP7 block 93 | SENP8 confirm inactive | SENP6 confirm inactive | SENP7 conf 95 | Casp3 SENP sel 84 | Luc interf 58
COc1ccc(Cl)cc1S(=O)(=O)NCCCn1ccnc1	SENP6 block 53 | SENP8 confirm inactive | SENP6 confirm inactive | SENP7 conf inactive | Casp3 SENP sel inactive | Luc interf inactive
O=[N+]([O-])c1cccc(-c2noc(-c3ccco3)n2)c1	SENP6 block 68, SENP7 block 54 | SENP8 confirm inactive | SENP6 confirm inactive | SENP7 conf inactive | Casp3 SENP sel inactive | Luc interf inactive
CC(O)C(=O)N/N=C/c1cccc2ccccc12 (stereo not given)	none (no result: SENP8 block-2, SENP6 block, SENP7 block)
Cc1occc1C(=O)N/N=C/c1cccc2ccccc12	SENP8 block-2 89, SENP6 block 90, SENP7 block 92 | SENP8 confirm 56 | SENP6 confirm 88 | SENP7 conf 100 | Casp3 SENP sel 89 | Luc interf inactive
